Only some compounds are listed: those with a hit (about 9.3% of all), similar ones and a draw of the others.
D1 allo mod: D1 CRE-luciferase signal change, two-sided – cell-based, HEK293 D1, dopamine EC30, D1 allosteric modulator project, primary screen; D(1A) dopamine receptor (Homo sapiens), P21728; dopamine EC30 potentiation; actives deviate in either direction; B-score at 10 µM; 58,000 compounds, 5.9% hits;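 active means luminescence count or its row- and column-corrected plate score outside the 99.7% band of the plate's sample wells, on either side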
E coli WT exp: growth inhibitors of wild-type E. coli, primary screen, strain BW25113, expanded library, OD600. 98,000 compounds, 0.15% hits. OD600 absorbance. growth inhibition, % at 100 µM;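 active means growth inhibition above about 50% at one test dose, limit read from the data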;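 further: growth measured after 20 h incubation at 37 °C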
tolC growth inh: growth inhibitors of E. coli tolC mutant, primary screen, strain BW25113 ΔtolC::kan, 384-well; AID 573, 2007; OD615; growth inhibition, % at 10 µM (by protocol); 65,000 compounds, 2.2% hits;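 active means growth inhibition at or above a cutoff equal to the mean over every tested compound plus 3 SD, cut at about 60% in these data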;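 further: growth measured after 20 h incubation at 37 °C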
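Assay system: tolC-deleted E. coli BW25113. Medium: kanamycin-containing LB broth (50 µg/mL). Dosing: 10 µM final, single dose. Timing: bacterial growth with compound for 20 h at 37 °C. Detection: A615 absorbance measurement. Read-out basis: growth inhibition in percent.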
DAT uptake mod: changed hDAT dopamine uptake under cocaine IC80, either direction, primary screen, cocaine antagonist project, cell-based, LLC-PK1 hDAT, [14C]-dopamine uptake, MLSMR. LLC-PK1 hDAT cells, [14C]-dopamine uptake with cocaine IC80; actives deviate in either direction. B-score at 10 µM. 110,000 compounds, 1.3% hits;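 active means Z score or B-score, a plate-position-corrected score, falls beyond the plate's 99.7% confidence bounds, in either direction; inactive means both scores lie inside the 99.7% bounds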;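 further: scored against the spread of the other compound wells on the same plate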
Target sequence (Q01959 whole entry, looked up): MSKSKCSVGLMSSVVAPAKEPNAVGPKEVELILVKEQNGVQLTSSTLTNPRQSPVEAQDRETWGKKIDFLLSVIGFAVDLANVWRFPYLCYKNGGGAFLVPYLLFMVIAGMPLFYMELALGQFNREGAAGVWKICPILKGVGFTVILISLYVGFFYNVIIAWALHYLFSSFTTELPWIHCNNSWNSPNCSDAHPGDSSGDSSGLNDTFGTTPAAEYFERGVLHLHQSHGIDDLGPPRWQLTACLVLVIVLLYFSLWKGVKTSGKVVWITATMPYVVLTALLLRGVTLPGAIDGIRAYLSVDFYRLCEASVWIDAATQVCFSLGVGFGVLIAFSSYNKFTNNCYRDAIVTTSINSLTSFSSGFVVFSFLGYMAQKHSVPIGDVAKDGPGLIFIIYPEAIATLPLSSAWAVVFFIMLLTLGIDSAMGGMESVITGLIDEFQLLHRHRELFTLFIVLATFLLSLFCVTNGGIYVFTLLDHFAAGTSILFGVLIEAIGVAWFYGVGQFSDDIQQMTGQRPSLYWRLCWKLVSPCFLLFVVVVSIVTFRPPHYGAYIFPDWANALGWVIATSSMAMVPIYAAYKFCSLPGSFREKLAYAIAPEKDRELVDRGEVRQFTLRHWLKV
PostGolgi ctrl: growth inhibition of yeast control strain, primary screen, counter-screen for post-Golgi transport modulator project; inhibition, % at 10 µM; efflux-deficient yeast background strain, growth absorbance A615, 16 h; 98,000 compounds, 5% hits
PostGolgi yeast: phenotypic screen on post-Golgi transport, primary screen | post-Golgi transport phenotypic cell assay | inhibition, % at 10 µM | 98,000 compounds, 0.9% hits;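 further: yeast cells grown in 1536-well plates; yeast grown about 18 h at 30C before absorbance read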
Active calls of the source: *; x = not tested or not shown. Unless noted, no stated cut-off is given here; in the data, active means inhibition above about 30%; inactive means the rest.

SMILES | D1 allo mod | E coli WT exp | tolC growth inh | DAT uptake mod | PostGolgi ctrl | PostGolgi yeast
CC1=C(C#N)c2nc(N)c(C#N)c(C)c2/C1=C\c1ccc(C)cc1 | x | -5 | x | 0.045 | 100* | 104*
Cn1cccc1/C=N/n1c(-c2ccc(C(C)(C)C)cc2)n[nH]c1=S | x | 4 | x | 0.73 | 37* | 19
CCN(CC)C(=O)c1[nH]cnc1C(=O)N[C@@H](C)C(=O)OC(C)(C)C | x | x | x | -0.29 | x | x
O=C(NCc1cccnc1)NC1(C(F)(F)F)Oc2ccccc2O1 | 0.5 | -5 | 2 | -5.8* | 7 | -1
CC(C)(C)c1ccc(-c2n[nH]c(=S)n2C2CCCC2)cc1 | x | -10 | x | -0.094 | 59* | -6
COc1cccc(-n2c(SCC(=O)N3c4ccccc4CC3C)nnc2-c2ccco2)c1 (configuration not stated) | x | -3 | x | 2.9* | 14 | -6
COC(=O)c1ccc(Oc2c(C(F)(F)F)oc3c(CN4CCN(C)CC4)c(O)ccc3c2=O)cc1 | x | 5 | x | 0.029 | 35* | -4
Cc1ccc(-c2nc3ccccc3[nH]2)cc1NC(=O)c1ccc2c(c1)OCO2 | x | -11 | x | 1.3 | 15 | 1
COc1ccccc1CNC(=O)c1cnc2ccccn2c1=O | 0.11 | 6 | -4 | 3.5* | 26 | -2
CCOC(=O)N1CCN(S(=O)(=O)c2cc(Br)cnc2N)CC1 | -3.3* | -10 | 1 | -0.58 | -8 | -6
Brc1ccc(-c2nc(-c3cccnc3)no2)o1 | 1.8 | -2 | -8 | 0.013 | -4 | -3
C[C@H](NC(=O)c1nc[nH]c1C(=O)NC1CCN(C(=O)OC(C)(C)C)CC1)C(=O)OCc1ccccc1 | x | x | x | 0.1 | x | x
CC(Sc1ccc(Cl)cc1)C(=O)Nc1ccc(S(=O)(=O)N2CCOCC2)cc1 (configuration not stated) | x | -12 | x | 0.1 | 9 | -3
Cc1ccc(S(=O)(=O)NC(CC(C)C)C(=O)Oc2ccc3c4c(c(=O)oc3c2)CCC4)cc1 (configuration not stated) | x | -4 | x | -0.1 | 16 | 60*
Cc1c(OC(=O)CNC(=O)OC(C)(C)C)ccc2c3c(c(=O)oc12)CCC3 | 1.9 | 2 | 18 | 0.39 | 4 | 4
O=C1c2ccccc2C(=O)C1c1ccncc1 | -3.5* | 11 | 4 | -0.5 | -3 | -4
O=C(CSc1nnc(-c2ccco2)n1Cc1ccccc1)c1ccc(F)cc1 | -0.86 | -1 | 15 | -0.026 | 32* | -4
COC(=O)c1sccc1-c1ccc(/C=N/OC(=O)c2ccccc2)o1 | x | -11 | x | -0.14 | 16 | 4
COc1ccc(C2CC(=O)c3cnc(NC(=O)c4cccc(OC)c4)nc3C2)cc1 (configuration not stated) | 0.0099 | 2 | 17 | -0.24 | 12 | 4
c1ccc(-c2nnc(N3CCOCC3)nc2-c2ccccc2)cc1 | 3 | 4 | 15 | 0.16 | 54* | 0
CN(C)CCNc1nc(-c2ccco2)c2c(c1C#N)CC(C)(C)OC2 | x | -3 | -7 | 0.011 | 3 | -3
Cc1ccc(NC(=O)NC2=N/C(=C(/C#N)C(=O)N3CCCC3)c3ccccc32)cc1 | -3.8* | x | -2 | 0.2 | x | x
CCCNS(=O)(=O)c1ccc(CCC(=O)N2CCN(c3ccc(OC)cc3)CC2)cc1 | x | 4 | x | 0.87 | 53* | 1
CCOc1ccc(S(=O)(=O)Nc2ccccc2C(=O)Nc2ccccc2N2CCOCC2)cc1 | 0.17 | -8 | 27 | 0.18 | 34* | 3
COc1ccc(-n2c(C)c(C(C)=O)c3cc(O)ccc32)cc1 | x | -16 | 5 | -0.86 | 32* | -1
SMILES | D1 allo mod | E coli WT exp | tolC growth inh | DAT uptake mod | PostGolgi ctrl | PostGolgi yeast
CCN(CC)Cc1nc2c(c(=O)[nH]1)C1(CCCCC1)Cc1ccccc1-2 | -0.068 | -6 | 29 | -1.1 | 32* | 4
Cc1nn(C)c(C)c1S(=O)(=O)N1CCC(C(=O)NC2CCCCC2)CC1 | 0.49 | 5 | -24 | -0.018 | -8 | 6
O=c1oc(-c2ccco2)nc2ccccc12 | 0.29 | -9 | -11 | -0.19 | -1 | 2
CCCC(=O)Nc1nc2ccc(NC(=O)c3ccc(Br)o3)cc2s1 | -0.067 | -14 | 2 | -0.24 | 41* | -4
CCN(CC)C(=O)CSc1nc2ccccc2c(=O)n1OC(C)C | x | -6 | x | 0.12 | 14 | 0
CC(=O)Nc1ccc2nc(-c3ccncc3)[nH]c2c1 | x | -3 | x | 0.34 | 8 | -4
Cn1c(C(=O)Nc2ccc3c(c2)OCCO3)cc2sccc21 | -2.7* | 1 | 15 | 2.2* | -4 | -9
COc1ccc2oc(=O)c(-c3nnc(NCc4ccco4)s3)cc2c1 | 0.49 | -12 | 9 | 0.4 | -3 | 40*
Cc1cc2c(cc1C)CSC(c1ccc3ccccc3c1O)SC2 | x | -6 | x | -0.49 | 7 | -13
CN(C)/C=C/C(=O)c1cccc(Cl)c1 | x | -2 | x | -0.96 | 45* | 0
C=CCn1c(C)cc(C(=O)CSc2nnc(NCc3ccccc3)s2)c1C | 0.035 | -21 | 42 | x | 96* | 62*
Cc1ccc(CCNc2ccccc2C)cn1 | x | x | x | -0.46 | x | x
Cc1ccc(C(=O)O/N=C(/c2nonc2N)N(C)C)cc1 | x | -1 | x | -0.05 | 3 | 2
CCOC(=O)c1[nH]c2ccccc2c1NC(=O)Nc1ccc(OC)cc1 | x | -3 | x | -0.5 | 12 | 0
O=S(=O)(N/N=C1\CC(c2ccccc2)Oc2ccccc21)c1ccccc1 (configuration not stated) | x | 1 | x | -0.44 | 20 | 3
CCCNC(=O)C1(CC2CC(c3ccccc3)=NO2)CCN(C(=O)Cc2ccc(F)cc2)CC1 (configuration not stated) | x | x | x | 1.4 | x | x
CCN1C(=Nc2ccc(Cl)cc2)SC/C1=C\C(=O)OC | -0.52 | -3 | -8 | -0.15 | 2 | 0
O=C(O)CCC(=O)Nc1nnc(C(F)(F)F)s1 | -0.22 | 5 | 4 | 0.0015 | -1 | -3
Cc1ccc(Cn2c(SCC(C)C)nc3c2c(=O)n(C)c(=O)n3C)cc1 | 0.097 | -11 | 92* | -0.51 | 30 | 35*
O=C(CCl)Nc1ccc(Oc2cnc3ccccc3n2)cc1 | x | 1 | x | -1.8 | 5 | -4
COc1ccc2c(=O)c3c(=O)n(Cc4ccco4)c(-c4cc(OC)c(OC)c(OC)c4)nc3oc2c1 | 0.29 | x | -10 | 0.98 | x | x
O=C(NCc1ccc2c(c1)OCO2)c1cc(-n2cnnc2)ccc1Cl | 0.035 | 4 | -15 | 0.17 | 46* | -8
CC1(C)CC(=O)C2=C(C1)OC(N)=C(C#N)C21CCC2(CC1)OCCO2 | -0.6 | 1 | 1 | 23* | 18 | -11
Clc1cccc(CSc2ncn(-c3ccccc3)n2)c1 | x | x | x | -1.3 | x | x

From PubChem
